According to ChEMBL document CHEMBL1132728, “Inhibition of Escherichia coli glucosamine synthetase by novel electrophilic analogues of glutamine--comparison with 6-diazo-5-oxo-norleucine” (Bioorg Med Chem Lett, 2000):

Legend:
[1] = Second order rate constant ([…]) with Escherichia coli glucosamine synthetase
Method in brief: (§1)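 E. coli glucosamine synthetase was preincubated 15 min at 37 °C in 100 mM potassium phosphate, pH 7.5, with 10 mM fructose-6-phosphate and 50 mM KCl, then inhibitor was added. Timed aliquots were diluted 40-fold into the same buffer with 6 mM L-glutamine, and residual activity was read by colorimetric glutamate assay. The ln(residual activity)-versus-time plot gave t1/2, and kobs = ln2/t1/2. kobs versus [I] was fitted by Kitz–Wilson to give k+2 and Ki.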

[2] = Steady-state inactivation rate constant for inactivation of Escherichia coli glucosamine synthetase was determined; method in brief: as §1
Escherichia coli [3] = experiment: Limiting rate constant for inactivation of Escherichia coli glucosamine synthetase was determined; method in brief: as §1
[4] = Second order rate constant ([…]) was determined; method in brief: as §1
Escherichia coli [5] = experiment: Limiting rate constant for inactivation of Escherichia coli glucosamine synthetase was determined; No inhibition at 200 uM
[6] = Steady-state inactivation rate constant for inactivation of Escherichia coli glucosamine synthetase was determined; No inhibition at 200 uM
[7] = Second order rate constant ([…]) was determined; No inhibition at 200 uM

[N-]=[N+]=CC(=O)CC[C@H](N)C(=O)O [6-DIAZO-5-OXO-L-NORLEUCINE]
K+2/Ki [1]: 1170 M⁻¹ s⁻¹
Ki [2]: 9500 nM
K+2 (Escherichia coli [3]): 0.7 min⁻¹

N[C@@H](CCC(=O)CBr)C(=O)O
K+2/Ki [4]: 2500 M⁻¹ s⁻¹
Ki [2]: 2700 nM
K+2 (Escherichia coli [3]): 0.4 min⁻¹

CC(=[N+]=[N-])C(=O)CC[C@H](N)C(=O)O
K+2/Ki [4]: 333 M⁻¹ s⁻¹
Ki [2]: 1100 nM
K+2 (Escherichia coli [3]): 0.02 min⁻¹

N[C@@H](CCC(=O)CCl)C(=O)O
K+2/Ki [4]: 50 M⁻¹ s⁻¹
Ki [2]: 62500 nM
K+2 (Escherichia coli [3]): 0.19 min⁻¹

N#CCC[C@H](N)C(=O)O
K+2 (Escherichia coli [5]): No inhibition
Ki [6]: No inhibition
K+2/Ki [7]: No inhibition

C[S+](C)CC(=O)CC[C@H](N)C(=O)O
K+2/Ki [4]: 5330 M⁻¹ s⁻¹
Ki [2]: 370 nM
K+2 (Escherichia coli [3]): 0.12 min⁻¹
